# HUVEC prolif 384 – human endothelial cell proliferation inhibition; HUVEC proliferation, CellTiter-Glo luminescence, 72 h; hits give low values; viability, % at 10 µM (by protocol); actives 1.1% (n = 86,000);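 active = viability at or below 30%; inactive = viability above 30%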;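 also: 100% = median luminescence of DMSO-only cell control wells on each plate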
# Jurkat tox 60K – reduces viability or proliferation of Jurkat cells. actives 1.2% (n = 56,000). inhibition, % at 4 µM. Jurkat E6.1 viability, ATP luminescence, 48 h. AID 463;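 active = inhibition above the mean inhibition of all tested compounds plus 3 SD, cut at about 28% in these data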
# F-actin modifier – alters cytoskeleton assembly in HUVEC cells. inhibition, % at 2 µM. AID 836. actives 0.18% (n = 91,000). HUVEC TNFa F-actin phalloidin imaging, high content;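 active = inhibition above the batch mean plus 3 SD and confirmed as a hit by visual image inspection, cut at about 30% in these data, passing the limit was not always enough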
# H69AR growth 86K – growth inhibitors of human H69AR lung tumor cells; H69AR lung tumor viability, ATP luminescence, 72 h; hits give low values; viability, % at 10 µM; actives 6% (n = 85,000);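 active = viability at or below 40%; inactive = viability above 40%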;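 also: multidrug resistant small cell line overexpressing MRP-1 efflux transporter; 100% = mean luminescence of untreated control wells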
# Lung fibro prol – blocks proliferation of human lung fibroblasts. LL 47 human lung fibroblast viability, ATP luminescence; hits give low values. actives 1.1% (n = 85,000). viability, % at 10 µM. AID 719;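 active = viability at or below 50% in the single dose screen; inactive = viability above 50%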;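 also: compound exposure lasted 72 h before the ATP readout; 100% = median luminescence of untreated cell-only wells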
#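 material = human LL 47 lung fibroblast cells | dosing = compounds added from tenfold dosing solution, 0.1% DMSO final | timing = overnight cell rest, 72 h compound treatment at 37 °C | measured by = CellTiter-Glo luminescence measuring cellular ATP | evaluation = % viability versus median cells-only luminescence | control set = cell-only wells, no compound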
# Pyk2 oligo antag – Pyk2 (human) oligomerization antagonism | Q293 cells, Pyk2 FERM NanoBiT luminescence; hits give low values | actives 0.83% (n = 99,000) | z-score (the deposit names both 25 µM and 10 µM);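 active = Z-score of -3 or lower, scaled per plate to the spread of control and sample wells; inactive = z-score above -3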;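 also: negative z-score means lost luminescence so less FERM oligomerization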
# Target sequence (Q14289 whole entry, looked up): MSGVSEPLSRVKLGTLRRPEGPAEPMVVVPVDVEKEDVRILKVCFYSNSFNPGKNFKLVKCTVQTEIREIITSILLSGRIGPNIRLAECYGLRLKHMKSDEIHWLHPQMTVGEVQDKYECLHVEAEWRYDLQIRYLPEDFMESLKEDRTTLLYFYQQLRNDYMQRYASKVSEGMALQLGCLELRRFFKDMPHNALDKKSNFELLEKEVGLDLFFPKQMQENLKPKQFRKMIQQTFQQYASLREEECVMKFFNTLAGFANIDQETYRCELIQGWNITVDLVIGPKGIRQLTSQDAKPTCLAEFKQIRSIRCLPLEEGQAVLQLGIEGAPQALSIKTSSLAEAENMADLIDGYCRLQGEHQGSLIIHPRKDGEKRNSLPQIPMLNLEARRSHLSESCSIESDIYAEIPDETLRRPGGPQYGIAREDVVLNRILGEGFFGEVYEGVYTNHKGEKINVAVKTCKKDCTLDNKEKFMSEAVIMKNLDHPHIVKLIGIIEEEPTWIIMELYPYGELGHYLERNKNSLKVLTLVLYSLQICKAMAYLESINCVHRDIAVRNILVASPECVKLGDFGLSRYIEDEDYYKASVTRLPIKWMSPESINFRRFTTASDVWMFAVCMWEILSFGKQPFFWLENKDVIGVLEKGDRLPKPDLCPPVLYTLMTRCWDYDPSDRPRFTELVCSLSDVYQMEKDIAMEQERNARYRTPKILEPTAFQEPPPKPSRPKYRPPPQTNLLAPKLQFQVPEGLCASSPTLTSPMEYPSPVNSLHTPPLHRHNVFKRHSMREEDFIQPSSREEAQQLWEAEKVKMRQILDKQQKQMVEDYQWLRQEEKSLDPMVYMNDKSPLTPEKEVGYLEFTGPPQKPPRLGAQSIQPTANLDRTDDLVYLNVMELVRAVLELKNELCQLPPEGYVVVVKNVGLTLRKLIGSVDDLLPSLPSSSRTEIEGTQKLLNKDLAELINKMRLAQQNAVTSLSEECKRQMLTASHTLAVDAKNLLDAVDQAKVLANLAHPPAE
# * = called active by the depositor; nt = not tested or not shown. Rows were chosen to be rich in hits. Some 6% of all compounds tested hit in one or more screens of this group.
SMILES,HUVEC prolif 384,Jurkat tox 60K,F-actin modifier,H69AR growth 86K,Lung fibro prol,Pyk2 oligo antag
COc1cc(-c2c(C#N)c(=O)[nH]c3c2c(C)nn3-c2ccccc2)ccc1O,84.5,-2.2,-21.0,92.0,104.0,-3.28*
N#Cc1c(NC(=O)CSc2ncccn2)oc(-c2ccccc2)c1-c1ccccc1,82.9,nt,-5.5,105.5,93.3,0.83
Cc1oc(-c2ccc(Cl)cc2)nc1CN1CCC(C(=O)NCc2cccnc2)CC1,102.8,7.4,2.3,93.8,102.6,1.96
Cc1cccc(S(=O)(=O)C(C#N)c2nc3ccccc3nc2N2CCOCC2)c1 (centres undefined),88.0,4.3,-4.9,95.7,99.2,-0.64
CCCOc1ccc(-c2nc(C#N)c(NCCCn3ccnc3)o2)cc1,28.4*,nt,-6.6,50.1,90.4,-0.55
CCOC(=O)CSc1nnc2n(Cc3ccccc3)c(=O)c3c4c(sc3n12)CCC4,78.7,nt,2.5,95.7,98.3,0.53
COc1cccc(C2=CC(c3ccc(OC)c(OC)c3OC)n3nnnc3N2)c1 (centres undefined),84.8,23.2,nt,7.6*,79.1,1.54
N=c1c2c(-c3ccccc3)c(-c3ccccc3)n(Cc3ccco3)c2ncn1CCN1CCOCC1,18.5*,16.4,3.9,35.7*,47.0*,-0.64
COc1ccc(Br)cc1C1N2CC3(C)CN1CC(C)(C2)C3=O (centres undefined),93.3,nt,10.8,89.3,102.2,1.55
COc1ccc(-c2cc(C(F)(F)F)n3nc(C(=O)NCc4ccco4)c(Cl)c3n2)cc1,52.8,nt,2.8,36.8*,70.8,0.36
CC(Nc1ccc(Cl)cc1)c1cc(Cl)ccc1O (centres undefined),71.5,nt,-4.3,39.0*,90.0,-0.73
Cc1ccc(CN(CC2CCCO2)C(=O)CN2C(=O)C(C(C)C)Oc3ccccc32)o1 (centres undefined),106.2,-2.2,nt,38.3*,91.9,1.15
COCCn1c(N)c(C(=O)NCC2CCCO2)c2nc3ccccc3nc21 (centres undefined),72.1,nt,12.2,58.2,91.0,0.43
COc1ccc(C)cc1S(=O)(=O)N(CC(N)=O)Cc1ccccc1,89.4,-7.1,nt,95.3,88.7,0.82
CC(C)(C)c1ccc(-c2nnc3sc(-c4ccccn4)nn23)cc1,79.6,3.9,-10.6,74.7,103.6,nt
O=C(c1cc2ccccc2oc1=O)N(Cc1ccccc1)Cc1ccc2c(c1)OCO2,87.4,nt,1.8,108.7,93.7,-3.14*
Cn1c(C(=O)NC2CCCCC2)cc2c(=O)n(C)c3ccccc3c21,61.2,-2.4,-23.0,11.0*,103.0,nt
Cc1nn(-c2cc(N3CCNCC3)ccc2[N+](=O)[O-])c(=O)c2ccccc12,85.5,nt,-14.6,97.4,102.0,-0.28
O=C(/C=C/c1cccc(Cl)c1)Nc1ccncc1,nt,nt,-7.5,nt,nt,0.24
CN1CCN(Cn2cc(/C=C/C(=O)c3ccccc3)c3ccccc32)CC1,66.5,nt,-32.6,12.2*,91.6,-1.82
CCOC(=O)c1cnc(-n2nc(C)cc2C)nc1Nc1ccc(OC)cc1,nt,nt,15.9,nt,nt,-1.03
O=C(O)C1CCCCC1C(=O)Nc1cccc(Cl)c1Cl (centres undefined),79.2,nt,6.3,92.0,101.2,0.7
COc1ccc(OC)c(N=C(C)C2=C(O)COC2=O)c1,86.2,nt,nt,21.9*,88.8,-0.18
COc1ccc(S(=O)(=O)Nc2ccc(O)c3ccccc23)cc1,2.3*,19.0,16.0,1.8*,92.8,-2.31
[O-][n+]1onc2c1CCc1c-2nn(-c2ccccc2Cl)[n+]1[O-],62.9,10.2,6.1,nt,56.0,0.72
SMILES,HUVEC prolif 384,Jurkat tox 60K,F-actin modifier,H69AR growth 86K,Lung fibro prol,Pyk2 oligo antag
Cc1ccc(-c2csc3ncnc(N4CCN(C(=O)c5ccccc5)CC4)c23)cc1,58.9,nt,4.9,22.2*,73.7,-2.15
Cc1cc2cc(CN(Cc3ccc4c(c3)OCO4)Cc3nnnn3C3CCCC3)c(=O)[nH]c2cc1C,65.6,-2.2,34.4,67.5,96.0,-1.45
Cc1ccc(C(C(=O)NCc2ccccc2)N(C(=O)c2csnn2)c2cccc3ccccc23)o1 (centres undefined),95.4,nt,10.5,62.1,95.0,-0.05
CCOc1ccccc1NC(=O)Cn1nnc(C(=O)Nc2ccc(C)cc2)c1N,75.7,7.1,-9.6,78.1,82.9,-1.19
O=C(Nc1ccc(Cl)cc1)NC1CCCC1Cc1ccco1 (centres undefined),63.6,2.9,-38.0,84.8,101.5,1.15
CC1Cc2ccccc2N1C(=O)CSc1nnc2c(n1)[nH]c1ccc(F)cc12 (centres undefined),53.5,nt,2.5,37.5*,100.1,-0.7
Cc1cccc(-c2cc3nc4c(c(N5CCC6(CC5)OCCO6)n3n2)CCCC4)c1,83.9,3.3,1.9,30.8*,87.5,-1.23
CCCc1nnc(NC(=O)c2c(O)c3cccc4c3n(c2=O)CC4)s1,109.4,-4.6,nt,18.4*,111.1,nt
